Test [1] deals with Huh7.5. As to the kind of experiment: Effect on Hsc70 expression level in human Huh7.5 cells at 6.25 to 25 uM by Western blot analysis. As to conditions: dose 6.25-25 µM. The class given is functional, cell-based.
In test [2] the test system is Hepatitis C virus. The test is described as follows: Antiviral activity against HCV J6/JFH/JC1 harboring S282T mutant infected in human Huh7.5 cells assessed as inhibition of viral replication measured after 72 hrs by qRT-PCR analysis. It is filed as functional, organism-based, Hepacivirus hominis. Conditions: J6/JFH/JC1, Huh7.5, 72 h. In general terms: Quantitative PCR measures a nucleic acid by following its amplification.

Test [3] has as its system Huh7.5. The test is described as follows: Effect on CD36 expression level in human Huh7.5 cells at 6.25 to 25 uM by Western blot analysis. The class given is functional, cell-based. Conditions: dose 6.25-25 µM. For orientation: A western blot detects proteins with antibodies after separation by electrophoresis.
Test [4] concerns Hepatitis C virus. The test is described as follows: Synergistic antiviral activity against HCV J6/JFH/JC1 infected in human HuH7.5 cells assessed as inhibition of viral protein levels at 6.25 uM in presence of simeprevir measured after 72 hrs by western blot analysis. It is filed as functional, organism-based. Conditions: Hepacivirus hominis. In outline: (§1)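 Huh7.5 cells infected with HCV (45 IU/cell) and simultaneously treated with compound (6.25 μM) alone, DAA alone, or both. […] Intracellular protein analysed by Western blot at 72 h. At least triplicate, mean ± SD, Student's t test.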

Test [5] has as its system Hepatitis C virus. As to the kind of experiment: Antiviral activity against HCV J6/JFH/JC1 harboring D168V mutant infected in human Huh7.5 cells assessed as inhibition of viral replication measured after 72 hrs by qRT-PCR analysis. The class given is functional, organism-based, Hepacivirus hominis. Conditions: J6/JFH/JC1, Huh7.5, 72 h.
The subject of test [6] is Hepacivirus hominis. The test is described as follows: Inhibition of HCV NS5B polymerase.
The subject of test [7] is Hepacivirus hominis. The test is described as follows: Inhibition of HCV NS3/4a protease.
Test [8] can be described thus: Resistance ratio of EC50 for antiviral activity against HCV J6/JFH/JC1 harboring D168V mutant infected in human Huh7.5 cells to EC50 for antiviral activity against wild-type HCV J6/JFH/JC1 infected in human Huh7.5 cells. The class given is functional.
Test [9] concerns Hepatitis C virus. As to the kind of experiment: Antiviral activity against HCV infected in human HuH7.5 cells assessed as inhibition of viral protein level during early stage at 6.25 to 25 uM incubated for 2 hrs prior to compound washout followed by supplementation of fresh culture medium and measured after 72 hrs by Western blot analysis. The class given is functional, organism-based. As to conditions: Hepacivirus hominis; Huh-7; dose 6.25-25 µM. In outline:
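Huh7.5 cells seeded 24 h earlier, infected with HCV (150 IU/cell) with simultaneous compound or solvent control for 2 h. Cells washed with PBS and given fresh medium. Intracellular RNA (qRT-PCR) and protein (Western blot) extracted at 72 h.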

Test [10] concerns the target T1, Chondroitin sulfate N-acetylgalactosaminyltransferase 1 (Homo sapiens) (UniProt Q8TDX6).
T1 sequence (whole entry): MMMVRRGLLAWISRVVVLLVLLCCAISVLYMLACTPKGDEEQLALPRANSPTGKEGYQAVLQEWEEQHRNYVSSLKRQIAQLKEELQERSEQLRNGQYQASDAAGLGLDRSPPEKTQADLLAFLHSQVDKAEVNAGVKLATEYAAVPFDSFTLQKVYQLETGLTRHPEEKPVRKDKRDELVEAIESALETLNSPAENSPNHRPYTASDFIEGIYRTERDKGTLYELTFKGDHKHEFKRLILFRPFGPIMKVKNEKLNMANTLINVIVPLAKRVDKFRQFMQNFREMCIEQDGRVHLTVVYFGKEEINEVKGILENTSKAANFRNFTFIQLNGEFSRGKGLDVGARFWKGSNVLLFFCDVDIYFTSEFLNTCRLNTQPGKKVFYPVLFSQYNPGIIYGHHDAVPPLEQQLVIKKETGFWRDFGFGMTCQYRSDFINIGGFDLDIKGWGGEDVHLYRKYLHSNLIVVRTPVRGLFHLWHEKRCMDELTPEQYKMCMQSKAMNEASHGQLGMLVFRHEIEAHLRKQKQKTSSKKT
The test is described as follows: Destabilization of CSGalNacT-1 in HCV infected human HuH7.5 cells assessed as reduction in CSGalNacT-1 protein levels measured after 72 hrs by Western blot analysis. As to conditions: dose 6.25-100 µM. The essentials: (§2)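 Huh7.5 cells infected with HCV (45 IU/cell) and exposed to compound for 72 h. CSGalNAcT-1 protein measured by Western blot and mRNA by qRT-PCR. Error bars are SD of three independent experiments.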

Test [11] is described as follows: Resistance ratio of EC50 for antiviral activity against HCV J6/JFH/JC1 harboring S282T mutant infected in human Huh7.5 cells to EC50 for antiviral activity against wild-type HCV J6/JFH/JC1 infected in human Huh7.5 cells. It is filed as functional.
For test [12], the system named is Hepatitis C virus. The test is described as follows: Synergistic antiviral activity against HCV J6/JFH/JC1 infected in human HuH7.5 cells assessed as inhibition of viral protein levels at 6.25 uM in presence of sofosbuvir measured after 72 hrs by western blot analysis. The class given is functional, organism-based. Conditions: Hepacivirus hominis. The essentials: as §1

Test [13] deals with T1, Chondroitin sulfate N-acetylgalactosaminyltransferase 1 (Homo sapiens). The test is described as follows: Destabilization of CSGalNacT-1 in human Huh7.5 cells assessed as reduction in CSGalNacT-1 mRNA levels by gene chip assay. It is filed as cell-based.
For test [14] the target is unchanged. The test is described as follows: Destabilization of CSGalNacT-1 in HCV infected human HuH7.5 cells assessed as reduction in CSGalNacT-1 mRNA levels at 6.25 to 100 uM measured after 72 hrs by qRT-PCR analysis. As to conditions: dose 6.25-100 µM. In outline:
as §2

Test [15] concerns Hepatitis C virus. The test is described as follows: Synergistic antiviral activity against HCV J6/JFH/JC1 infected in human HuH7.5 cells assessed as combination index measured after 72 hrs in presence of daclatasvir by Chou-Talalay method. It is filed as functional, Hepacivirus hominis.
The test system of test [16] is Hepacivirus hominis. The test is described as follows: Inhibition of HCV NS5A.
Test [17] has as its target T1, Chondroitin sulfate N-acetylgalactosaminyltransferase 1 (Homo sapiens). The test is described as follows: Destabilization of CSGalNacT-1 in human Huh7.5 cells assessed as down regulation of CSGalNacT-1 protein levels at 25 uM measured after 24 hrs in presence of protease inhibitor MG132 by Western blot analysis. It is filed as cell-based. In outline:
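Huh7.5 cells cotreated with compound (25 μM) and proteasome inhibitor MG132 (1 μM). Cells given compound alone or MG132 alone served as controls. After 24 h, total intracellular protein extracted and CSGalNAcT-1 detected by Western blot.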

Test [18] shares this target. The test is described as follows: Destabilization of CSGalNacT-1 in human Huh7.5 cells assessed as reduction in CSGalNacT-1 expression measured after 72 hrs by Western blot analysis. It is filed as cell-based. As to conditions: dose 6.25-100 µM.
Test [19] concerns Hepatitis C virus. The test is described as follows: Antiviral activity against HCV subgenomic replicon harboring I377-3'del.S infected in human GS4.3 cells assessed as inhibition of viral replication at 0.23 to 18.52 uM after 72 hrs by qRT-PCR analysis. The class given is functional, organism-based. As to conditions: Hepacivirus hominis, Liver, dose 0.23-18.52 µM. In outline:
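GS4.3 cells (Huh7 carrying HCV subgenomic replicon I377-3′del.S) seeded at 3 × 10^4/cm2, after 24 h treated with compound or solvent control. After 72 h intracellular RNA extracted and replicon RNA measured by qRT-PCR. Cytotoxicity checked by MTT at 72 h.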
Background: A replicon is a self-replicating genome or part of one, used to study replication in cells.

Test [20] deals with Hepatitis C virus. The test is described as follows: Synergistic antiviral activity against HCV J6/JFH/JC1 infected in human HuH7.5 cells assessed as combination index measured after 72 hrs in presence of sofosbuvir by Chou-Talalay method. The class given is functional, Hepacivirus hominis.
In test [21] the test system is Hepatitis C virus. As to the kind of experiment: Synergistic antiviral activity against HCV J6/JFH/JC1 infected in human HuH7.5 cells assessed as combination index measured after 72 hrs in presence of simeprevir by Chou-Talalay method. It is filed as functional, Hepacivirus hominis.
The target of test [22] is T1, Chondroitin sulfate N-acetylgalactosaminyltransferase 1 (Homo sapiens). As to the kind of experiment: Destabilization of CSGalNacT-1 in human Huh7.5 cells assessed as reduction in CSGalNacT-1 mRNA levels at 6.25 to 100 uM measured after 72 hrs by qRT-PCR analysis. Conditions: dose 6.25-100 µM. It is filed as cell-based.

Each structure is given as a SMILES string. The source made the active and inactive calls. No cut-off for these calls is given here.

With `COc1cc(/C=C/c2ccccc2)c(C(=O)O)c(O)c1CC=C(C)C`, the result (with Huh7.5 [1]; with Huh7.5 [3]; with Hepatitis C virus [9]; in test [14]; in [17]; in the test with Hepatitis C virus [19]) was inactive. Besides, the result in test [22] was inactive. Moreover, the figures for the EC50 in the test on Hepatitis C virus [2] and in the test on Hepatitis C virus [5] were 8.59 µM and 3.8 µM, respectively. Besides, the result (in the test with Hepatitis C virus [4]; in the test on Hepatitis C virus [12]; in test [13]) was Active. Moreover, the inhibition result in the test with Hepacivirus hominis [6], with Hepacivirus hominis [7] and in the test with Hepacivirus hominis [16] was “inactive” each time. The results for the “Ratio EC50” value in [8] and in test [11] were 1.3 and 2.8, respectively. Also, the Activity result in [10] and in test [18] was “Dose-dependent effect” each time. The CI came out at 0.76 with Hepatitis C virus [15], 0.693 in the test with Hepatitis C virus [20] and 0.953 in the test with Hepatitis C virus [21].
